High-throughput results (PubChem)
MEKK2 mut-MEK5: signal of MEK5 binding to mutant human MEKK2 PB1 domain. bead flow cytometry, Alexa488-MEK5 binding to MEKK2 mutant. percent response, % at 10 µM. AID 1530. 290,000 tested, 0.35% active; in the data active = percent response above about 24%, passing the limit was not always enough
UBC13 inh: human UBC13 polyubiquitination inhibition | UBC13 polyubiquitin chain formation, TR-FRET | inhibition, % at 20 µM | 330,000 tested, 0.47% active | AID 485273; in the data active = inhibition above about 45%, passing the limit was not always enough
Apaf-1 inh: inhibitors of human Apaf-1 apoptosome | O14727 | reconstituted apoptosome caspase-3 activity, DEVD-Rh110 fluorescence | inhibition, % at 20 µM | 330,000 tested, 0.71% active | AID 489030; active = inhibition of at least 40% at 20 µM;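 note: plate controls were DMSO wells for no effect and DEVD-CHO caspase inhibitor wells for full effect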
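Material: reconstituted apoptosome with Apaf-1, cytochrome c, caspase-9, procaspase-3, dATP. Technique: Rh110 fluorescence intensity. Buffer or medium: pH 7.5 Hepes buffer with CHAPS, BSA, DTT. Times: 30 min plus 50 min, RT.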
MEKK2 WT-MEK5: raises or lowers MEK5 binding to wildtype human MEKK2 PB1 domain; Q9Y2U5; AID 1531; binding response (% of control), % at 10 µM; bead flow cytometry, Alexa488-MEK5 binding to MEKK2 WT; actives lie on both sides; 290,000 tested, 1.1% active; in the data active = binding response below about 67% or above about 130%
DSG3 Ab inh: human desmoglein-3 autoantibody binding inhibition; AID 588358; binding (percent of control), % at 10 µM; DSG3-coupled beads, scFv-anti-DSG3-GFP binding, flow cytometry; stronger effect = lower value; 310,000 tested, 0.48% active; P32926;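 active = binding more than 3 SD below its plate's average and above zero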;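 note: hits lower antibody fragment binding to DSG3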
Target sequence (P32926 whole entry, looked up, the tested form may be a part): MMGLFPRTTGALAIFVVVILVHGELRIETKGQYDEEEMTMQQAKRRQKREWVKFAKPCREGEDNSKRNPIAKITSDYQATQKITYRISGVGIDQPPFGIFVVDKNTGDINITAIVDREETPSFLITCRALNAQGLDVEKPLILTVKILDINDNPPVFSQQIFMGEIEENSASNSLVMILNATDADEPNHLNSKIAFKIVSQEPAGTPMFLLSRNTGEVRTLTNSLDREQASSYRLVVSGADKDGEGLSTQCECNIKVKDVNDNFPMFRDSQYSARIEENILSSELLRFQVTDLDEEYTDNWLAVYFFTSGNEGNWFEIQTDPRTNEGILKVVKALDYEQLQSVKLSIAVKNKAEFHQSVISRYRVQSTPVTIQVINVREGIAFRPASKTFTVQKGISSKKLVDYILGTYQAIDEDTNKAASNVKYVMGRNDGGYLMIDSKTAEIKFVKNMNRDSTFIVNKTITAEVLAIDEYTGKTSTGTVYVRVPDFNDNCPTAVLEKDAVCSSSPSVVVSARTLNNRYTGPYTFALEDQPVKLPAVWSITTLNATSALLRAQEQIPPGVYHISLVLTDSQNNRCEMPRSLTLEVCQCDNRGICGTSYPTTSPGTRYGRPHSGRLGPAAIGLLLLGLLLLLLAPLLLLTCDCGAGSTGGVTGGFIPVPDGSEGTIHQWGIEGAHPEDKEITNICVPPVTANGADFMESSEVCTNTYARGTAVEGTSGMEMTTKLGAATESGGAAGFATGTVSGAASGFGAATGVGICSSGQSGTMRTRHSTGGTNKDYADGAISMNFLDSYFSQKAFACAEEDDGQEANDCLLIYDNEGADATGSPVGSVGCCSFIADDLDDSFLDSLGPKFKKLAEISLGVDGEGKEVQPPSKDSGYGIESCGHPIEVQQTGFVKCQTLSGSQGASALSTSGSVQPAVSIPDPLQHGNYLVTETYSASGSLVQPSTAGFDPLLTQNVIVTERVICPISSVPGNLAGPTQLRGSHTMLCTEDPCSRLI
MEKK3 PB1 HTS: MEKK3-MEK5 PB1 interaction, increase or decrease | binding response (% of control), % at 10 µM | 290,000 tested, 1.4% active | bead-based flow cytometry, Alexa488-MEK5 binding to MEKK3; actives lie on both sides; 0 = blocked by unlabeled MEK5, 100 = vehicle;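 active = binding response more than 3 SD above or below the average of its plate-row segment, actives on both sides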;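 note: Alexa488 bead fluorescence after subtracting the streptavidin-only scavenger bead signal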
MEKK2wt confirm: raises or lowers MEK5 binding to wildtype human MEKK2, retest; 5,900 tested, 2.4% active; binding response (% of control), % at 10 µM; bead flow cytometry, Alexa488-MEK5 binding to MEKK2 WT; actives lie on both sides; AID 1892; shares compounds with MEKK3 PB1 HTS; in the data active = binding response below about 16% or above about 210%; inactive = in between
MEKK2mut confirm: signal of MEK5 binding to mutant human MEKK2, retest | bead flow cytometry, Alexa488-MEK5 binding to MEKK2 mutant | AID 1893 | percent response, % at 10 µM | shares compounds with MEKK3 PB1 HTS | 5,900 tested, 2% active; in the data active = percent response mostly above about 71%, no sharp cut-off; inactive = mostly below about 38%;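 note: higher means compound restores mutant binding toward wildtype level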
MEKK3 confirm: MEKK3-MEK5 PB1 inhibition, single concentration confirmation; AID 1894; bead flow cytometry, Alexa488-MEK5 binding to MEKK3; stronger effect = lower value; shares compounds with MEKK3 PB1 HTS; binding response (% of control), % at 10 µM; 5,900 tested, 1.8% active;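 active = binding response below 72% of control, or above a set upper limit, though filed actives all read lower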;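 note: 100% = DMSO only wells and 0% = binding blocked by excess unlabeled MEK5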
An asterisk follows results filed as active; / = no result given; ! = not active in a repeat; [ ] = another dose, or the depositor's remark. An excerpt weighted towards active compounds, which were near 3.2% of everything screened.

SMILES	MEKK2 mut-MEK5	UBC13 inh	Apaf-1 inh	MEKK2 WT-MEK5	DSG3 Ab inh	MEKK3 PB1 HTS	MEKK2wt confirm	MEKK2mut confirm	MEKK3 confirm
N/C(Cc1ccc([N+](=O)[O-])cc1)=N\OC(=O)Cc1ccc(Cl)cc1	1.0	-6.7	5.4	101.0	104.2	71.0*[inhibitor]	104.0	1.0	98.0
CSCC[C@H](NC(=O)C1CCCC1)c1nc2ccccc2[nH]1	-16.0	1.4	2.1	68.0	104.3	69.0*[inhibitor]	108.0	5.0	104.0
O=C1Cc2cc(O)ccc2O1	/	/	/	/	92.0	/	/	/	/
Cc1ccc(N(CC2=NCCN2)c2cccc(O)c2)cc1	10.0	10.9	-8.9	132.0	102.2	35.0*![inhibitor]	115.0	2.0	103.0
CCCN=C(C)c1c(-c2ccccc2)[nH]n(-c2nc3ccccc3s2)c1=O	-3.0	-4.5	21.7	93.0	101.7	101.0	/	/	/
CC1CC(C)CN(C(=O)CN2CCN(Cc3ccc(Cl)cc3)C2=O)C1 (stereo unspecified)	6.0	-8.4	16.8	122.0	/	128.0*	103.0	1.0	98.0
CCN1CCc2c(sc(NC(=O)c3cc4ccccc4cc3OC)c2C(N)=O)C1	26.0*	24.8	65.4*	149.0*	/	104.0	131.0	30.0	88.0
CC(C)n1cnc2c(Nc3ccc(C(=O)O)cc3)nc(Cl)nc21	7.0	9.4	-5.7	101.0	102.7	98.0	/	/	/
O=C(NCCN1CCCCC1)c1ccco1	5.0	-2.1	-15.9	116.0	101.5	129.0*	101.0	0.0	100.0
OCCn1c(C(F)(F)F)nc2ccccc21	-4.0	4.0	-12.8	100.0	106.6	106.0	/	/	/
COc1cccc(CCN2CCC(CNS(=O)(=O)c3cc(-c4cc(C)no4)ccc3OC)CC2)c1	4.0	8.3	9.6	118.0	/	97.0	/	/	/
O=C(CNC(=O)c1ccc(Cl)c([N+](=O)[O-])c1)NCC1CCCO1 (stereo unspecified)	7.0	-9.0	-3.2	103.0	/	104.0	/	/	/
Cc1ccc(-c2ccc(SCC(=O)N3CCN(c4ccccc4)CC3)nn2)cc1	1.0	6.9	-5.3	105.0	/	138.0*	105.0	-3.0	102.0
CC1CCN(C(=O)COC(=O)CCc2c[nH]c3ccccc23)CC1	-14.0	7.1	-5.9	65.0	100.7	50.0*[inhibitor]	106.0	5.0	106.0
O=C(Nc1ccc(CN2CCCCC2)cc1)Nc1ccc(Br)cc1Cl	11.0	23.6	16.3	165.0*	112.8	113.0	144.0	20.0	104.0
CC1(C)CC(=O)C=C(c2ccc(COC(=O)c3ccc(-c4ccccc4)cc3)cc2)C1=O	/	/	/	/	102.1	/	/	/	/
CN(C)CCCN(C(=O)c1ccc(S(=O)(=O)N2CCc3ccccc32)cc1)c1nc2ccc(F)cc2s1	25.0*	32.4	12.3	166.0*	105.3	101.0	186.0	50.0	107.0
O=C(CNC(=O)c1cccc(Br)c1)N/N=C/c1cc(Br)cc(Br)c1O	22.0	-37.1	15.6	123.0	87.2	151.0*	108.0	4.0	105.0
O=C(C(=O)N1CCc2ccccc2C1)c1cn(CC(=O)N2CCCC2)c2ccccc12	2.0	7.4	-1.0	110.0	129.6	131.0*	101.0	2.0	103.0
CC(C)c1ccc(S(=O)(=O)/N=C2\C=C(NS(=O)(=O)c3ccccc3)C(=O)c3ccccc32)cc1	-6.0	/	/	105.0	91.6	104.0	/	/	/
O=C(C[n+]1cc(-c2ccc(Cl)cc2)n2c1CCC2)N1c2ccccc2Sc2ccccc21	29.0	8.5	9.7	157.0*	106.7	100.0	146.0	19.0	103.0
Cc1ccc(-n2c(O)c(C=NCc3ccccn3)c3ccccc3c2=O)cc1	0.0	-10.8	6.4	106.0	103.5	129.0*	92.0	-9.0	94.0
O=C(CN1C(=O)NC2(CCCC2)C1=O)OCC(=O)c1cccc(Cl)c1	/	0.3	5.6	/	98.7	/	/	/	/
O=C(COc1ccc(F)c(Cl)c1)Nc1ccc(N2CCOCC2)cc1	/	3.1	6.4	/	113.0	/	/	/	/
CC1=C(C)Cc2c(OC(=O)c3ccccc3)ccc(OC(=O)c3ccccc3)c2C1	8.0	4.4	6.4	51.0	/	42.0*[inhibitor]	101.0	2.0	98.0
SMILES	MEKK2 mut-MEK5	UBC13 inh	Apaf-1 inh	MEKK2 WT-MEK5	DSG3 Ab inh	MEKK3 PB1 HTS	MEKK2wt confirm	MEKK2mut confirm	MEKK3 confirm
COC(=O)C1=C(C)NC(=O)NC1c1ccc(-c2ccc(Cl)cc2)o1 (stereo unspecified)	-1.0	-0.1	1.7	4.0*[inhibitor]	100.5	94.0	108.0	6.0	108.0
CCC(=O)N(c1nnc(SC(C)C(=O)Nc2ccc(N3CCOCC3)cc2)s1)C1CC1 (stereo unspecified)	/	/	/	/	102.4	/	/	/	/
O=C1C2C3C=CC(C4CC34)C2C(=O)N1c1cccc2ccccc12 (stereo unspecified)	0.0	1.3	-3.1	104.0	100.2	101.0	/	/	/
O=C(Nc1ccc2c(c1)CCC2)c1ccccc1F	0.0	-15.9	-0.4	103.0	100.9	135.0*	104.0	4.0	104.0
Cc1nn2c(NCc3ccccn3)c3c(nc2c1-c1ccccc1)CCC3	1.0	27.8	-5.3	92.0	94.3	89.0	/	/	/
O=C(O)c1ccccc1-c1ccccc1C(=O)Nc1ccc2c(c1)CCC2	3.0	-6.0	3.9	105.0	114.7	101.0	/	/	/
CCOCCCNC(=O)c1ccc(CN2CCc3ccccc3C2)cc1	/	/	/	/	94.7	/	/	/	/
COc1ccccc1N(C)S(=O)(=O)c1ccc(C(=O)OCC(=O)Nc2ccccc2F)cc1	-16.0	-2.9	2.7	45.0*[inhibitor]	88.2	46.0*[inhibitor]	94.0	0.0	99.0
Cc1ccc(O)c(N=Cc2cc(Cc3ccccc3)cc([N+](=O)[O-])c2O)c1	-7.0	-34.7	21.5	85.0	100.7	105.0	/	/	/
COc1cc(/C=C/C(=O)OCC(=O)NCCc2ccc(S(N)(=O)=O)cc2)ccc1OCC#N	/	4.0	-0.2	/	100.1	/	/	/	/
COc1cc(/C=N/Nc2ccccc2[N+](=O)[O-])cc(OC)c1O	-2.0	-164.2	5.4	100.0	91.5	102.0	/	/	/
NC(=O)Cn1c(=O)n(-c2ccccc2)c(=O)c2oc3ccccc3c21	-6.0	8.3	-18.2	95.0	97.3	103.0	/	/	/
COc1ccc(C(C)=O)cc1CSc1nc2ccccc2c(=O)n1-c1cccc(C)c1	-1.0	6.5	-1.4	102.0	91.9	156.0*	98.0	0.0	105.0
